Results published in ChEMBL document CHEMBL1142894, “Preparation of 5-aryl-3-alkylthio-l,2,4-triazoles and corresponding sulfones with antiinflammatory-analgesic activity” (Bioorg Med Chem, 2007).
Active and inactive are the calls of the source. No cut-off for these calls is given here.

Experiments:
[1] = system: Mus musculus; assay: Acute toxicity in Swiss albino mouse assessed as lethal effect at 25 mg/kg/day, po after 72 hrs; type: organism-based; set-up: route oral; details: in vivo
How it was run: (§1)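 Oral single dose suspended in 0.5% carboxymethylcellulose, given after a 24 h fast; food and water returned 1 h after dosing. Vehicle-only controls. Mice observed at 1 h, then once daily for 72 h, for toxic signs and mortality.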

[2] = system: Mus musculus; assay: Antiinflammatory activity against carrageenan-induced paw edema in Swiss albino mouse assessed as swelling thickness at 50 mg/kg, po after 180 mins; type: functional
How it was run: (§2)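 Oral dosing in 0.5% CMC; vehicle to controls. Then carrageenan (0.5 mg/25 ll, freshly suspended in 154 mM saline) injected into the right hind paw subplantar tissue; saline into the left paw. Right-left footpad thickness difference measured by dial gauge calliper every 90 min over 6 h. Inhibition % is relative to vehicle control. n = 6; mean ± SEM.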

[3] = system: Mus musculus; assay: Antiinflammatory activity against carrageenan-induced paw edema in Swiss albino mouse assessed as swelling thickness at 200 mg/kg, po after 360 mins; type: functional; how it was run: as §2
[4] = system: Mus musculus; assay: Antiinflammatory activity against carrageenan-induced paw edema in Swiss albino mouse assessed as swelling thickness at 25 mg/kg, po after 180 mins; type: functional; how it was run: as §2
[5] = system: Mus musculus; assay: Inhibition of p-benzoquinone-induced writhing in Swiss albino mouse at 200 mg/kg, po relative to control; type: functional
How it was run: (§3)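 Mice, n = 6 per group, dosed orally with a suspension in 0.5% sodium CMC. 60 min later, 0.1 ml/10 g of 2.5% […] p-benzoquinone in distilled water given ip. Abdominal writhes counted per animal for 15 min, starting 5 min after injection. Expressed as % change in mean writhing count versus vehicle controls.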

[6] = system: Mus musculus; assay: Gastric-ulcerogenic effect in Swiss albino mouse assessed as lesions at 25 mg/kg, po; type: functional, organism-based; set-up: dose 25 mg/kg
How it was run: (§4)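 Mice killed under deep ether anesthesia 3 h after the writhing test; the oral dose in 0.5% CMC was the one used in that test. Stomachs removed, opened along the great curvature and examined under a dissecting microscope for lesions or bleeding. Reported as ratio of ulceration; n = 6.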

[7] = system: Mus musculus; assay: Antiinflammatory activity against carrageenan-induced paw edema in Swiss albino mouse assessed as swelling thickness at 25 mg/kg, po after 90 mins; type: functional; how it was run: as §2
[8] = system: Mus musculus; assay: Antiinflammatory activity against carrageenan-induced paw edema in Swiss albino mouse assessed as swelling thickness at 50 mg/kg, po after 270 mins; type: functional; how it was run: as §2
[9] = system: Mus musculus; assay: Antiinflammatory activity against carrageenan-induced paw edema in Swiss albino mouse assessed as swelling thickness at 200 mg/kg, po after 270 mins; type: functional; how it was run: as §2
[10] = system: Mus musculus; assay: Inhibition of carrageenan-induced paw edema in Swiss albino mouse at 25 mg/kg, po after 90 mins relative to control; type: functional; details: 1.5 h; how it was run: as §2
[11] = system: Mus musculus; assay: Inhibition of carrageenan-induced paw edema in Swiss albino mouse at 25 mg/kg, po after 180 mins relative to control; type: functional; details: 3 h; how it was run: as §2
[12] = system: Mus musculus; assay: Inhibition of carrageenan-induced paw edema in Swiss albino mouse at 100 mg/kg, po after 180 mins relative to control; type: functional; details: 3 h; how it was run: as §2
[13] = system: Mus musculus; assay: Acute toxicity in Swiss albino mouse assessed as lethal effect at 100 mg/kg/day, po after 72 hrs; type: organism-based; set-up: route oral; details: in vivo; how it was run: as §1
[14] = system: Mus musculus; assay: Antiinflammatory activity against carrageenan-induced paw edema in Swiss albino mouse assessed as swelling thickness at 25 mg/kg, po after 360 mins; type: functional; how it was run: as §2
[15] = system: Mus musculus; assay: Analgesic activity against p-benzoquinone-induced abdominal constriction in Swiss albino mouse assessed as number of writhings at 25 mg/kg, po; type: functional, Abdomen
How it was run: (§5)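 Test samples given orally in 0.5% CMC; vehicle to controls. 60 min later, 2.5% (v/v) p-benzoquinone in distilled water, 0.1 ml/10 g, given i.p. Mice housed singly; writhes counted for 15 min starting 5 min after injection. Activity is % change from vehicle controls. n = 6; mean ± SEM.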

[16] = system: Mus musculus; assay: Analgesic activity against p-benzoquinone-induced abdominal constriction in Swiss albino mouse assessed as number of writhings at 100 mg/kg, po; type: functional, Abdomen; how it was run: as §5
[17] = system: Mus musculus; assay: Inhibition of carrageenan-induced paw edema in Swiss albino mouse at 100 mg/kg, po after 90 mins relative to control; type: functional; details: 1.5 h; how it was run: as §2
[18] = system: Mus musculus; assay: Inhibition of p-benzoquinone-induced writhing in Swiss albino mouse at 50 mg/kg, po relative to control; type: functional; how it was run: as §3
[19] = system: Mus musculus; assay: Antiinflammatory activity against carrageenan-induced paw edema in Swiss albino mouse assessed as swelling thickness at 100 mg/kg, po after 360 mins; type: functional; how it was run: as §2
[20] = system: Mus musculus; assay: Inhibition of carrageenan-induced paw edema in Swiss albino mouse at 50 mg/kg, po after 360 mins relative to control; type: functional; details: 6 h
How it was run: (§6)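 Mice, n = 6 per group. Test agent given orally as a suspension in 0.5% sodium CMC in distilled water; controls received vehicle only. Afterwards, 0.5 mg/25 ll carrageenan in saline (154 mM NaCl) injected subplantar into the right hind paw, saline into the left. Right-minus-left footpad thickness measured by dial gauge caliper every 90 min for 6 h. Inhibition is relative to vehicle-control group means.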

[21] = system: Mus musculus; assay: Acute toxicity in Swiss albino mouse assessed as lethal effect at 50 mg/kg/day, po after 72 hrs; type: organism-based; set-up: route oral; details: in vivo; how it was run: as §1
[22] = system: Mus musculus; assay: Analgesic activity against p-benzoquinone-induced abdominal constriction in Swiss albino mouse assessed as number of writhings at 200 mg/kg, po; type: functional, Abdomen; how it was run: as §5
[23] = system: Mus musculus; assay: Inhibition of carrageenan-induced paw edema in Swiss albino mouse at 50 mg/kg, po after 270 mins relative to control; type: functional; details: 4.5 h; how it was run: as §6
[24] = system: Mus musculus; assay: Antiinflammatory activity against carrageenan-induced paw edema in Swiss albino mouse assessed as swelling thickness at 25 mg/kg, po after 270 mins; type: functional; how it was run: as §2
[25] = system: Mus musculus; assay: Inhibition of carrageenan-induced paw edema in Swiss albino mouse at 100 mg/kg, po after 360 mins relative to control; type: functional; details: 6 h; how it was run: as §2
[26] = system: Mus musculus; assay: Inhibition of p-benzoquinone-induced writhing in Swiss albino mouse at 25 mg/kg, po relative to control; type: functional; how it was run: as §3
[27] = system: Mus musculus; assay: Gastric-ulcerogenic effect in Swiss albino mouse assessed as lesions at 50 mg/kg, po; type: functional, organism-based; set-up: dose 50 mg/kg; how it was run: as §4
[28] = system: Mus musculus; assay: Inhibition of carrageenan-induced paw edema in Swiss albino mouse at 50 mg/kg, po after 90 mins relative to control; type: functional; details: 1.5 h; how it was run: as §6
[29] = system: Mus musculus; assay: Antiinflammatory activity against carrageenan-induced paw edema in Swiss albino mouse assessed as swelling thickness at 200 mg/kg, po after 90 mins; type: functional; how it was run: as §2
[30] = system: Mus musculus; assay: Inhibition of carrageenan-induced paw edema in Swiss albino mouse at 25 mg/kg, po after 360 mins relative to control; type: functional; details: 6 h; how it was run: as §2
[31] = system: Mus musculus; assay: Antiinflammatory activity against carrageenan-induced paw edema in Swiss albino mouse assessed as swelling thickness at 100 mg/kg, po after 90 mins; type: functional; how it was run: as §2
[32] = system: Mus musculus; assay: Acute toxicity in Swiss albino mouse assessed as lethal effect at 200 mg/kg/day, po after 72 hrs; type: organism-based; set-up: route oral; details: in vivo; how it was run: as §1
[33] = system: Mus musculus; assay: Antiinflammatory activity against carrageenan-induced paw edema in Swiss albino mouse assessed as swelling thickness at 200 mg/kg, po after 180 mins; type: functional; how it was run: as §2
[34] = system: Mus musculus; assay: Antiinflammatory activity against carrageenan-induced paw edema in Swiss albino mouse assessed as swelling thickness at 50 mg/kg, po after 360 mins; type: functional; how it was run: as §2
[35] = system: Mus musculus; assay: Antiinflammatory activity against carrageenan-induced paw edema in Swiss albino mouse assessed as swelling thickness at 50 mg/kg, po after 90 mins; type: functional; how it was run: as §2
[36] = system: Mus musculus; assay: Gastric-ulcerogenic effect in Swiss albino mouse assessed as lesions at 100 mg/kg, po; type: functional, organism-based; set-up: dose 100 mg/kg; how it was run: as §4
[37] = system: Mus musculus; assay: Inhibition of carrageenan-induced paw edema in Swiss albino mouse at 50 mg/kg, po after 180 mins relative to control; type: functional; details: 3 h; how it was run: as §2
[38] = system: Mus musculus; assay: Antiinflammatory activity against carrageenan-induced paw edema in Swiss albino mouse assessed as swelling thickness at 100 mg/kg, po after 180 mins; type: functional; how it was run: as §2
[39] = system: Mus musculus; assay: Inhibition of p-benzoquinone-induced writhing in Swiss albino mouse at 100 mg/kg, po relative to control; type: functional; how it was run: as §3
[40] = system: Mus musculus; assay: Inhibition of carrageenan-induced paw edema in Swiss albino mouse at 25 mg/kg, po after 270 mins relative to control; type: functional; details: 4.5 h; how it was run: as §2
[41] = system: Mus musculus; assay: Antiinflammatory activity against carrageenan-induced paw edema in Swiss albino mouse assessed as swelling thickness at 100 mg/kg, po after 270 mins; type: functional; how it was run: as §2
[42] = system: Mus musculus; assay: Analgesic activity against p-benzoquinone-induced abdominal constriction in Swiss albino mouse assessed as number of writhings at 50 mg/kg, po; type: functional, Abdomen; how it was run: as §5
[43] = system: Mus musculus; assay: Inhibition of carrageenan-induced paw edema in Swiss albino mouse at 100 mg/kg, po after 270 mins relative to control; type: functional; details: 4.5 h; how it was run: as §2

## CCSc1nc(-c2ccccc2Cl)n[nH]1
[1]
  Activity: Non-toxic
[2]
  Activity: 42.8 10^-2mm
[3]
  Activity: 75.9 10^-2mm
[4]
  Activity: 54.8 10^-2mm
[5]
  inhibition in vivo at 200 mg/kg: 19.6%
[6]
  Activity: Active
[7]
  Activity: 49.3 10^-2mm
[8]
  Activity: 46.8 10^-2mm
[9]
  Activity: 67.9 10^-2mm
[10]
  inhibition in vivo at 25 mg/kg: 7.3%
[11]
  inhibition in vivo at 25 mg/kg: 7.7%
[12]
  inhibition in vivo at 100 mg/kg: 26.6%
[13]
  Activity: Non-toxic
[14]
  Activity: 68.9 10^-2mm
[15]
  Activity: 48.5
[16]
  Activity: 35.2
[17]
  inhibition in vivo at 100 mg/kg: 25.9%
[18]
  inhibition in vivo at 50 mg/kg: 26.4%
[19]
  Activity: 47.5 10^-2mm
[20]
  inhibition in vivo at 50 mg/kg: 29.6%
[21]
  Activity: Non-toxic
[22]
  Activity: 41.3
[23]
  inhibition in vivo at 50 mg/kg: 27.8%
[24]
  Activity: 60.5 10^-2mm
[25]
  inhibition in vivo at 100 mg/kg: 30.9%
[26]
  inhibition in vivo at 25 mg/kg: 5.6%
[27]
  Activity: Active
[28]
  inhibition in vivo at 50 mg/kg: 15%
[29]
  Activity: 55.8 10^-2mm
[30]
  inhibition in vivo at 25 mg/kg: 4.3%
[31]
  Activity: 33.2 10^-2mm
[32]
  Activity: Non-toxic
[33]
  Activity: 61.2 10^-2mm
[34]
  Activity: 50.7 10^-2mm
[35]
  Activity: 45.2 10^-2mm
[36]
  Activity: Active
[37]
  inhibition in vivo at 50 mg/kg: 27.9%
[38]
  Activity: 37.8 10^-2mm
[39]
  inhibition in vivo at 100 mg/kg: 25.6%
[40]
  inhibition in vivo at 25 mg/kg: 6.6%
[41]
  Activity: 42.2 10^-2mm
[42]
  Activity: 37.8
[43]
  inhibition in vivo at 100 mg/kg: 28.2%
